Reference: ChEMBL document CHEMBL5030505, “Assessment of NR4A Ligands That Directly Bind and Modulate the Orphan Nuclear Receptor Nurr1” (J Med Chem, 2020)
Activity calls are given as the source filed them. The rule behind the calls is not given here.

How the values were obtained:
Type in all cases: cell-based
[1] = molecular target: Nuclear receptor subfamily 4 group A member 2 (Homo sapiens) (UniProt P43354); experiment: Modulation of full length human Nurr1 expressed in HEK293T cells co-transfected with RXRalpha and luciferase reporter plasmid harboring NBRE response element assessed as decrease in luciferase activity at 1.56 to 6.25 uM incubated for 18 by luciferase reporter gene assay; details: filed as modulator, dose 1.56-6.25 µM, time 18.0 hrs
[2] = molecular target: Nuclear receptor subfamily 4 group A member 2 (Homo sapiens) (UniProt P43354); experiment: Modulation of full length human Nurr1 expressed in PC12 cells co-transfected with luciferase reporter plasmid harboring NurRE response element assessed as increase in luciferase activity at 1.56 to 6.25 uM incubated for 18 by luciferase reporter gene assay; details: PC-12, filed as modulator, dose 1.56-6.25 µM, time 18.0 hrs
In short: (§1)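 Cells transfected (Lipofectamine 2000, 18 h) with full-length Nurr1 expression plasmid (2 μg) and 3xNBRE- or 3xNurRE-luciferase reporter (6 μg), no internal control normalisation; replated 10,000 cells/well, 4 h; ligand or vehicle in quadruplicate for 18 h; Britelite Plus luminescence as fold change over vehicle. Mean ± s.e.m. (n=4); one-way ANOVA versus vehicle.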

[3] = molecular target: Nuclear receptor subfamily 4 group A member 2 (Homo sapiens) (UniProt P43354); experiment: Modulation of full length human Nurr1 expressed in HEK293T cells co-transfected with luciferase reporter plasmid harboring NurRE response element assessed as decrease in luciferase activity at 1.56 to 6.25 uM incubated for 18 by luciferase reporter gene assay; details: filed as modulator, dose 1.56-6.25 µM, time 18.0 hrs; in short: as §1
[4] = system: SKNBE2; experiment: Modulation of Gal4-fused VP16 expressed in SKNBE2 cells co-transfected with UAS repoter gene assessed as decrease in luciferase activity at 5 to 100 uM incubated for 18 hrs by luciferase reporter gene assay; details: Human alphaherpesvirus 2, filed as modulator, dose 5-100 µM
In short: (§2)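 Cells in 10-cm dishes were transfected with Gal4-VP16 expression plasmid (2 μg) plus 5xUAS-luciferase reporter (2 μg) for 18 h. They were replated at 10,000 cells/well for 4 h, then given ligand or vehicle (water, ethanol or DMSO) in quadruplicate for 18 h. Luciferase was read with Britelite Plus. Fold change is versus vehicle-treated cells, with one-way ANOVA versus vehicle.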

[5] = system: HEK293T; experiment: Modulation of Gal4-fused VP16 expressed in HEK293T cells co-transfected with UAS repoter gene assessed as decrease in luciferase activity at 5 to 100 uM incubated for 18 hrs by luciferase reporter gene assay; details: Human alphaherpesvirus 2, filed as modulator, dose 5-100 µM; in short: as §2

Chain of Nuclear receptor subfamily 4 group A member 2 (Homo sapiens) (P43354 whole entry, the tested form may be a part): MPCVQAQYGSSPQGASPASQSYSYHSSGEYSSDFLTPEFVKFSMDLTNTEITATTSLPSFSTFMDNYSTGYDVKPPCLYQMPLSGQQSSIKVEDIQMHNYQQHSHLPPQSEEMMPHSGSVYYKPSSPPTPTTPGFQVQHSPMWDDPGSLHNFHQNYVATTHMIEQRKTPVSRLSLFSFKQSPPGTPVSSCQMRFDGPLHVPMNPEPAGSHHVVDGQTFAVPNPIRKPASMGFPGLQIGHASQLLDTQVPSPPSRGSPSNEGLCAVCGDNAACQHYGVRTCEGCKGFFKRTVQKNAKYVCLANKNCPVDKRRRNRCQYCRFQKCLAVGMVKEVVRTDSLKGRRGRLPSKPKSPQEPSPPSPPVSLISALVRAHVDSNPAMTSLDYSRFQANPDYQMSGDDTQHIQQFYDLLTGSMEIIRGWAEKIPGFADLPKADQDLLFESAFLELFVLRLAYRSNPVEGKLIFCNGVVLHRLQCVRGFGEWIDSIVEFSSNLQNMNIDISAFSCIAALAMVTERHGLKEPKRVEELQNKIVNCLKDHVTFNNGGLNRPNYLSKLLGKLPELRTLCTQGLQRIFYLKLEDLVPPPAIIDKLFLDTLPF

| SMILES | Activity [1] | Activity [2] | Activity [3] | Activity [4] | Activity [5] |
| --- | --- | --- | --- | --- | --- |
| CC1=C(O)C(=O)C=C2C1=CC=C1[C@@]2(C)CC[C@@]2(C)[C@@H]3C[C@](C)(C(=O)O)CC[C@]3(C)CC[C@]12C [CELASTROL] | Active | Active | Active | – | – |
| CCCCCCCC(=O)c1c(O)cc(O)cc1CC(=O)OCC [CYTOSPORONE B] | – | – | – | Active | Active |
